ChEMBL document CHEMBL1781933, “Neurosteroid analogues. 16. A new explanation for the lack of anesthetic effects of δ(16)-alphaxalone and identification of a δ(17(20)) analogue with potent anesthetic activity” (J Med Chem, 2011)
Calls of active or inactive are those of the source. No cut-off for these calls is given here.

Experiments:
Xenopus laevis [1] = assay: Anesthetic effect on Xenopus laevis tadpole assessed as loss of swimming reflex at 3 uM; type: functional, organism-based
Xenopus laevis [2] = assay: Anesthetic effect on Xenopus laevis tadpole assessed as loss of swimming reflex at 10 uM; type: functional, organism-based
Xenopus laevis [3] = assay: Anesthetic effect on Xenopus laevis tadpole assessed as loss of righting reflex; type: functional, organism-based
Summary of the method: (§1)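 Xenopus tadpoles were exposed to steroid at five or more concentrations, with 10 or more animals per concentration. Loss of righting or swimming reflex was scored. EC50 and Hill coefficient were fitted from the dose–response curves; mean ± SEM.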

Xenopus laevis [4] = assay: Anesthetic effect on Xenopus laevis tadpole assessed as loss of swimming reflex at 30 uM; type: functional, organism-based
Xenopus laevis [5] = assay: Anesthetic effect on Xenopus laevis tadpole assessed as loss of swimming reflex; type: functional, organism-based; summary of the method: as §1
Oocyte [6] = assay: Activity at rat GABA-A receptor alpha1beta2gamma2L expressed in Xenopus oocytes assessed as potentiation of GABA-induced chloride current at 1 uM by electrophysiological Method relative to control; type: cell-based
Summary of the method: (§2)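 Oocytes expressing rat α1β2γ2L GABA-A receptors were recorded whole-cell. Compound at 0.1, 1 or 10 µM was co-applied with 2 µM GABA. Response is the current ratio with/without compound. At least four different oocytes per concentration; mean ± SEM.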

Oocyte [7] = assay: Activity at rat GABA-A receptor alpha1beta2gamma2L expressed in Xenopus oocytes assessed as potentiation of GABA-induced chloride current at 10 uM by electrophysiological Method relative to control; type: cell-based; summary of the method: as §2
Oocyte [8] = assay: Activity at rat GABA-A receptor alpha1beta2gamma2L expressed in Xenopus oocytes assessed as potentiation of GABA-induced chloride current at 0.1 uM by electrophysiological Method relative to control; type: cell-based; summary of the method: as §2
Oocyte [9] = assay: Activity at rat GABA-A receptor alpha1beta2gamma2L expressed in Xenopus oocytes assessed as increase in chloride current at 10 uM by electrophysiological Method relative to GABA; type: cell-based
Summary of the method: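 Direct gating measured without GABA. Current evoked by 10 µM steroid applied alone to oocytes expressing rat α1β2γ2L GABA-A receptors, expressed as a ratio to the current evoked by 2 µM GABA. Whole-cell recording. At least four oocytes per compound; mean ± SEM.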

Mus musculus [10] = assay: Anesthetic effect in mouse assessed as duration of loss of righting reflex at 8 mg/kg, iv; type: functional
Mus musculus [11] = assay: Anesthetic effect in mouse assessed as duration of loss of righting reflex at 16 mg/kg, iv; type: functional
Mus musculus [12] = assay: Anesthetic effect in mouse assessed as immediate loss of righting reflex at 16 mg/kg, iv; type: functional, organism-based; parameters: dose 16 mg/kg
Mus musculus [13] = assay: Anesthetic effect in mouse assessed as time taken for recovery of righting effect and walking at 16 mg/kg, iv; type: functional
Mus musculus [14] = assay: Anesthetic effect in mouse assessed as loss of righting reflex at 8 mg/kg, iv; type: functional, organism-based; parameters: dose 8 mg/kg

C[C@]12CC[C@@H](O)C[C@@H]1CC[C@H]1[C@@H]3CC[C@H](C=O)[C@@]3(C)CC(=O)[C@@H]12
Activity (Xenopus laevis [1]): Active | Activity (Xenopus laevis [2]): inactive | EC50 (Xenopus laevis [3]): 3.98 µM

C[C@]12CC[C@@H](O)C[C@@H]1CC[C@@H]1[C@@H]2C(=O)C[C@]2(C)/C(=C/C#N)CC[C@@H]12
Activity (Xenopus laevis [4]): inactive | Activity (Xenopus laevis [2]): Active | EC50 (Xenopus laevis [3]): 9.15 µM | EC50 (Xenopus laevis [5]): 17.3 µM

C[C@]12CC[C@@H](O)C[C@@H]1CC[C@@H]1[C@@H]2C(=O)C[C@]2(C)C(C=O)=CC[C@@H]12
Activity (Xenopus laevis [1]): Active | Activity (Xenopus laevis [2]): inactive | EC50 (Xenopus laevis [3]): 3.22 µM

C/C(C#N)=C1/CC[C@H]2[C@@H]3CC[C@H]4C[C@H](O)CC[C@]4(C)[C@H]3C(=O)C[C@]12C
Activity (Xenopus laevis [1]): Active | fold change (FC) (Oocyte [6]): 0.86 | Activity (Xenopus laevis [2]): inactive | fold change (FC) (Oocyte [7]): 1.53 | EC50 (Xenopus laevis [3]): 2.09 µM | fold change (FC) (Oocyte [8]): 0.9 | fold change (FC) (Oocyte [9]): 0.05 | EC50 (Xenopus laevis [5]): 10 µM

C[C@]12CC[C@@H](O)C[C@@H]1CC[C@@H]1[C@@H]2C(=O)C[C@]2(C)/C(=C\C#N)CC[C@@H]12
Time (Mus musculus [10]): 1.5 min | Activity (Xenopus laevis [1]): Active | Activity (Xenopus laevis [2]): inactive | Time (Mus musculus [11]): 4 min | EC50 (Xenopus laevis [5]): 5.48 µM

CC(=O)[C@H]1CC[C@H]2[C@@H]3CC[C@H]4C[C@H](O)CC[C@]4(C)[C@H]3C(=O)C[C@]12C [ALFAXALONE]
Activity (Mus musculus [12]): Active | Time (Mus musculus [11]): 4 min | Time (Mus musculus [13]): 1 min | Activity (Mus musculus [14]): inactive

C/C(C#N)=C1\CC[C@H]2[C@@H]3CC[C@H]4C[C@H](O)CC[C@]4(C)[C@H]3C(=O)C[C@]12C
Activity (Xenopus laevis [1]): Active | fold change (FC) (Oocyte [6]): 1.52 | Activity (Xenopus laevis [2]): inactive | fold change (FC) (Oocyte [7]): 5.02 | EC50 (Xenopus laevis [3]): 2.71 µM | fold change (FC) (Oocyte [8]): 0.9 | fold change (FC) (Oocyte [9]): 0.04 | EC50 (Xenopus laevis [5]): 5.48 µM

C[C@]12CC[C@@H](O)C[C@@H]1CC[C@H]1[C@@H]3CC[C@H](CC#N)[C@@]3(C)CC(=O)[C@@H]12
Activity (Xenopus laevis [1]): Active | fold change (FC) (Oocyte [6]): 1.13 | Activity (Xenopus laevis [2]): inactive | fold change (FC) (Oocyte [7]): 4.67 | EC50 (Xenopus laevis [3]): 3.58 µM | fold change (FC) (Oocyte [8]): 0.91 | fold change (FC) (Oocyte [9]): 0.01
